{"data": "Measurements collected from several papers", "Chymotrypsinogen A": "Chymotrypsinogen A (Bos taurus, UniProt P00766)", "lecA": "PA-I galactophilic lectin (lecA, Pseudomonas aeruginosa, UniProt Q05097)", "note": "Protocols differ between the studies behind these lines. pKi: −log10 of the molar value."}
{"Compound": "c1cc2c(cc1C1CCCCC1)c1c3n2CCNC3CCC1 (stereo not shown)", "target": "Amine oxidase [flavin-containing] A (Maoa, Rattus norvegicus, UniProt P21396)", "observed": "enzyme activity", "action": "inhibitor", "pH": "pH 7.5", "pKi": 5.44}
{"Compound": "CCCC[C@H](NC(=O)[C@H](CCC(N)=O)NC(=O)[C@H](CO)NC(=O)[C@H](CO)NC(=O)CCCCCN)C(=O)N[C@@H](CC(C)C)B(O)O", "target": "Chymotrypsinogen A", "observed": "enzyme activity", "action": "inhibitor", "technique": "fluorescence", "pKi": 6.86}
{"Compound": "OCC(F)(F)F", "target": "ADH1 (Saccharomyces cerevisiae, UniProt P00330, W83R)", "observed": "enzyme activity", "action": "inhibitor", "pKi": 3.01}
{"Compound": "CCn1c(-c2nc3cc(C(=O)N4CCC[C@@H](N)C4)cc(OC)c3n2C)cc2cccnc21", "target": "Protein-arginine deiminase type-3 (PADI3, Homo sapiens, UniProt Q9ULW8)", "observed": "enzyme activity", "action": "inhibitor", "pKi": 3.03}
{"Compound": "O=C(CCCCn1cc(CCN2CCN(c3cc4c(cc3F)c(=O)c(C(=O)O)cn4C3CC3)CC2)nn1)Nc1ccc(S[C@@H]2O[C@H](CO)[C@H](O)[C@H](O)[C@H]2O)cc1", "target": "lecA", "observed": "ligand displacement", "technique": "FP", "pKi": 5.57}
{"Compound": "O=[N+]([O-])c1ccc(O[C@@H]2O[C@H](CO)[C@H](O)[C@H](O)[C@H]2O)cc1", "target": "lecA", "observed": "ligand displacement", "technique": "FP", "pKi": 4.57}
{"Compound": "[N-]=[N+]=NCCC(=O)Nc1ccc(S[C@@H]2O[C@H](CO)[C@H](O)[C@H](O)[C@H]2O)cc1", "target": "lecA", "observed": "ligand displacement", "technique": "FP", "pKi": 5.40}
{"Compound": "CCCC[C@H](NC(=O)[C@H](CCC(N)=O)NC(=O)[C@H](CO)NC(=O)C[C@@H](Cc1ccc2ccccc2c1)NC(=O)CCCCCN)C(=O)N[C@@H](Cc1ccccc1)B(O)O", "target": "Chymotrypsinogen A", "observed": "enzyme activity", "action": "inhibitor", "technique": "fluorescence", "pKi": 8.14}
{"Compound": "[N-]=[N+]=NCCCC(=O)Nc1ccc(S[C@@H]2O[C@H](CO)[C@H](O)[C@H](O)[C@H]2O)cc1", "target": "lecA", "observed": "ligand displacement", "technique": "FP", "pKi": 5.40}
{"Compound": "CCCC[C@H](NC(=O)[C@H](CCC(N)=O)NC(=O)[C@H](CO)NC(=O)[C@H](C)NC(=O)CCCCCN)C(=O)N[C@@H](Cc1ccccc1)B(O)O", "target": "Chymotrypsinogen A", "observed": "enzyme activity", "action": "inhibitor", "technique": "fluorescence", "pKi": 7.44}
{"Compound": "O=C(Cn1cc(CCN2CCN(c3cc4c(cc3F)c(=O)c(C(=O)O)cn4C3CC3)CC2)nn1)Nc1ccc(S[C@@H]2O[C@H](CO)[C@H](O)[C@H](O)[C@H]2O)cc1", "target": "lecA", "observed": "ligand displacement", "technique": "FP", "pKi": 5.83}
{"Compound": "CCCC[C@H](NC(=O)[C@H](CCC(N)=O)NC(=O)[C@H](CO)NC(=O)[C@H](Cc1ccccc1)NC(=O)CCCCCN)C(=O)N[C@@H](Cc1ccccc1)B(O)O", "target": "Chymotrypsinogen A", "observed": "enzyme activity", "action": "inhibitor", "technique": "fluorescence", "pKi": 9.87}
{"Compound": "NC(=O)C1=CN([C@@H]2O[C@H](COP(=O)(O)OP(=O)(O)OC[C@H]3O[C@@H](n4cnc5c(N)ncnc54)[C@H](O)[C@@H]3O)[C@@H](O)[C@H]2O)C=CC1", "target": "ADH1 (Saccharomyces cerevisiae, UniProt P00330, W55R)", "observed": "enzyme activity", "action": "inhibitor", "pKi": 3.24}
